Laboratory results from the RNAGym collection of RNA variant scans (doi:10.1126/science.aae0568).
Fewer inactive variants are shown than the library holds.

B1: tRNA (parent)
chain: GUUCCGUUGGCGUAAUGGUAACGCGUCUCCCUCCUAAGGAGAAGACUGCGGGUUCGAGUCCCGUACGGAACG

Variants of: B1
Assay: yeast fitness relative to wild type (ratio to wild type); higher = fitter; tRNA-Arg(CCU), competitive growth, 37 C, YPD
Method in brief: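 The tRNA-Arg(CCU) gene variants were made by chemical synthesis with a 3% per-site mutation rate at 69 sites and inserted at the native genomic locus of Saccharomyces cerevisiae. After pooling, the strains were competed in YPD at 37°C for 24 hours in six parallel replicates. Gene amplicons from the start population and each end population were read by 100-nucleotide paired-end sequencing, and Darwinian fitness relative to wild type was taken from genotype frequency changes. Genotypes needed ≥ 100 starting reads, and estimates < 0.5 were set to 0.5.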

First: G23A C31G
Second: C5U A21G C29U A45U
The yeast fitness of the first is higher: 0.811 for the first, 0.538 for the second.

First: C5U A20U C30G C66U
Second: U7G C22A
The yeast fitness of the first is lower: at most 0.5 for the first, 0.653 for the second.

Going from U7A A37C G51A G67A to U7C G56A, the yeast fitness rises from at most 0.5 to 0.977.

C34U G52C C55U G58A and C27G C31A A37C cannot be ordered by yeast fitness: at most 0.5 for the first, at most 0.5 for the second.

Going from C55U G68C to G9C A36U A45C G52A, the yeast fitness falls from 0.702 to at most 0.5.

Going from C5U U7G A14G C30A A65C to C27A U59G, the yeast fitness rises from 0.704 to 0.778.

Going from C27A U59C to C31U C62G G68C, the yeast fitness falls from 0.883 to 0.507.

G10C U47G and C4A G18C C29A C31A A36U cannot be ordered by yeast fitness: at most 0.5 for the first, at most 0.5 for the second.

Going from G23C C46U C62U to G6A U13G C22A U26A C29G C34G G50C, the yeast fitness falls from 0.592 to at most 0.5.

Going from C30U G50A C61G to A20G A45C A70C, the yeast fitness rises from at most 0.5 to 0.789.

G6A C27U A42U and U19C G48A G58C C61A cannot be ordered by yeast fitness: at most 0.5 for the first, at most 0.5 for the second.

First: C31G C49G
Second: G9C U13C A69C
The yeast fitness of the first is higher: 0.753 for the first, 0.564 for the second.

C5U U7C C24G C27A and C5G A21C G51A G58A cannot be ordered by yeast fitness: at most 0.5 for the first, at most 0.5 for the second.

G12A U13A A42C A70U and C5G U26C A42G A57G A70G cannot be ordered by yeast fitness: at most 0.5 for the first, at most 0.5 for the second.

Compared with C5U A14C G41C, C4A A20G A37U C61A is lower in yeast fitness: 0.613 for the first, at most 0.5 for the second.

Compared with G23A A36C, C24G C61G is lower in yeast fitness: 0.586 for the first, 0.537 for the second.

Going from A40C U59A to C49U G52A, the yeast fitness falls from 0.801 to 0.748.

Going from G18A C55G to U3G U8C G68C, the yeast fitness falls from 0.554 to at most 0.5.

Compared with U2C U28C, G12C U13C A20C C24G G39C is lower in yeast fitness: 0.912 for the first, at most 0.5 for the second.

First: C30U A57C G63C
Second: C11G A42C
The yeast fitness of the first is lower: at most 0.5 for the first, 0.636 for the second.

Compared with U7A G9C C24A A43U G52A, A40U A43C U59C is higher in yeast fitness: at most 0.5 for the first, 0.752 for the second.

First: C4A U13C A20C C34A G39C A43U
Second: U3C G56A A69C
The yeast fitness of the first is lower: at most 0.5 for the first, 0.802 for the second.

Compared with U3G C46U, C4U A14G A45C G63C is lower in yeast fitness: 0.903 for the first, at most 0.5 for the second.

Going from G9A A45C C49U to A21G C33A A65C A70C, the yeast fitness falls from 0.643 to 0.54.

Compared with A21U G23C, U13A C66U G68C is lower in yeast fitness: 0.579 for the first, 0.51 for the second.

Going from G17A C30U A57C A69C to C31G U59A, the yeast fitness rises from 0.688 to 0.779.

G12C U16C C31G and C4U A45G U53G cannot be ordered by yeast fitness: at most 0.5 for the first, at most 0.5 for the second.

Compared with C24U U32G A40U, C29A A65U is higher in yeast fitness: 0.513 for the first, 0.626 for the second.

U7C G23A C33G and U54C C61A G68U cannot be ordered by yeast fitness: at most 0.5 for the first, at most 0.5 for the second.

C5G A15G U54A C55G and C30G U47G A65G cannot be ordered by yeast fitness: at most 0.5 for the first, at most 0.5 for the second.

Going from U7A C22A A57C to A36C C49U G67C, the yeast fitness rises from at most 0.5 to 0.532.

Going from C31G G44C A69C A70C to G12C C31G G51A C55G A57G G68C, the yeast fitness falls from 0.528 to at most 0.5.

Compared with C22A C29A U54G, U3A C46G A70C is higher in yeast fitness: at most 0.5 for the first, 0.715 for the second.

First: U3C C4U C30U A57G
Second: U19A U26A C29A C46G U54A
The yeast fitness of the first is lower: at most 0.5 for the first, 0.603 for the second.

Compared with U26G A45C, C55A A57C G58A is lower in yeast fitness: 0.795 for the first, at most 0.5 for the second.

Compared with U3A C30G G68A, A42C U47A G63C A69C is higher in yeast fitness: at most 0.5 for the first, 0.578 for the second.

First: G9A A14G C29U U32A A43U
Second: G25C C31A
The yeast fitness of the first is lower: at most 0.5 for the first, 0.677 for the second.

First: G17A C34A G52U
Second: C4G U35C C49U
The yeast fitness of the first is lower: at most 0.5 for the first, 0.533 for the second.

G6C G41A A43G C60U A70C and A14C C24U C31U A40U G44A cannot be ordered by yeast fitness: at most 0.5 for the first, at most 0.5 for the second.

Compared with G18A G25C A43U, C5A G10A U35C C49A is lower in yeast fitness: 0.6 for the first, at most 0.5 for the second.

First: U8A U26A C29A A65C A70C
Second: C5G G6C C34U G38C
The yeast fitness of the first is lower: at most 0.5 for the first, 0.749 for the second.

C24U A57G C60U G68C and A21U A36C G38C G58C A69C cannot be ordered by yeast fitness: at most 0.5 for the first, at most 0.5 for the second.
